Laboratory results from ChEMBL document CHEMBL3112482, “Nonclassical antifolates, part 5. Benzodiazepine analogs as a new class of DHFR inhibitors: synthesis, antitumor testing and molecular modeling study” (Eur J Med Chem, 2014).
pIC50: −log10 of the molar value.

What was measured:
Dihydrofolate reductase = biological target: T1, Dihydrofolate reductase (Bos taurus, UniProt P00376); assay: Inhibition of bovine liver DHFR measured for every 1 min of 10 mins
T1 sequence (P00376 whole entry): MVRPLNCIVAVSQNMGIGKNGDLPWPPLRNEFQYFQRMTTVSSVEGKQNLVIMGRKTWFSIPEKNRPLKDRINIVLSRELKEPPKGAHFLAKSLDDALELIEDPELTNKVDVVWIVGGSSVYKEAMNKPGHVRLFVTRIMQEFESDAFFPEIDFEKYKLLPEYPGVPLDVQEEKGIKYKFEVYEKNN

[1] = Cytotoxicity against human colon cancer cells at 10 uM after 48 hrs; type: functional; conditions: Cancer cell lines
How it was run: (§1)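 Single-dose primary screen in the NCI 60 human tumour cell line panel, run at the NCI facility. The panel covers nine subpanels: leukaemia, non-small cell lung, colon, CNS, melanoma, ovarian, renal, prostate and breast. Read-out was percent growth of treated cells, shown as a mean graph and reported as percent growth inhibition.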

[2] = Cytotoxicity against human prostate cancer cells at 10 uM after 48 hrs; type: functional; conditions: Cancer cell lines
[3] = Cytotoxicity against human renal cancer cells at 10 uM after 48 hrs; type: functional; conditions: Cancer cell lines
[4] = Cytotoxicity against human melanoma cells at 10 uM after 48 hrs; type: functional; conditions: Melanoma cell; how it was run: as §1
[5] = Cytotoxicity against human non-small cell lung cancer cells at 10 uM after 48 hrs; type: functional; conditions: Cancer cell lines; how it was run: as §1
[6] = Cytotoxicity against human CNS cancer cells at 10 uM after 48 hrs; type: functional; conditions: Cancer cell lines
[7] = Cytotoxicity against human leukemia cells at 10 uM after 48 hrs; type: functional; conditions: Leukemia cell
[8] = Cytotoxicity against human breast cancer cells at 10 uM after 48 hrs; type: functional; conditions: Cancer cell lines; how it was run: as §1
[9] = biological target: Dihydrofolate reductase (Bos taurus) (UniProt P00376); assay: Ratio of MTX IC50 to compound IC50 for bovine liver DHFR
How it was run: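 Bovine liver DHFR in Tris buffer pH 7.5, with dihydrofolate substrate. Final working levels were 0.29 g/l NADPH and 15 U/l DHFR. Absorbance was read at 340 nm at room temperature in kinetic mode every 1 min for 10 min. ΔA/min was taken relative to DMSO control to give % inhibition versus log concentration, from which the IC50 was derived. Methotrexate was the reference.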

[10] = read-out: LC50 (the source's name)

Brc1ccc(/C=C2\CCCC3=C(c4ccc(Br)cc4)Nc4ccccc4N=C32)cc1
pIC50 (Dihydrofolate reductase): 4.19

O=c1[nH]cc(F)c(=O)[nH]1 [FLUOROURACIL]
GI50 [1]: 8.4 µM | TGI [1]: > 100 µM | CC50 [1, 10]: > 100 µM | GI50 [2]: 22.7 µM | TGI [2]: > 100 µM | CC50 [3]: > 100 µM | GI50 [3]: 45.6 µM | TGI [3]: > 100 µM | GI50 [4]: 70.6 µM | TGI [4]: > 100 µM | CC50 [4, 10]: > 100 µM | GI50 [5]: > 100 µM | TGI [5]: > 100 µM | CC50 [5, 10]: > 100 µM | TGI [6]: > 100 µM | CC50 [6, 10]: > 100 µM | TGI [7]: > 100 µM | GI50 [8]: 76.4 µM | TGI [8]: > 100 µM

Clc1cc2c(cc1Cl)NC(c1ccc(Br)cc1)=C1CCC/C(=C\c3ccc(Br)cc3)C1=N2
pIC50 (Dihydrofolate reductase): 7.00

COc1ccc(/C=C2\CCCC3=C(c4ccc(OC)cc4)Nc4cc(C)c(C)cc4N=C32)cc1
pIC50 (Dihydrofolate reductase): 7.00

COc1ccc(/C=C2\CCCC3=C(c4ccc(OC)c(OC)c4)Nc4cc(C)c(C)cc4N=C32)cc1OC
Ratio IC50 [9]: 20 | pIC50 (Dihydrofolate reductase): 8.40
